Experimental data as given in ChEMBL document CHEMBL1123469, “Synthesis and activity of 6-aryl-3-(hydroxypolymethyleneamino)pyridazines in animal models of epilepsy” (1986).

Tests used:
Type in all cases: functional
[1] = system: Mus musculus; experiment: Evaluated for anticonvulsant activity when administered orally in mice by Maximal electroshock (MES).; details: po
Summary of the method: (§1)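 Female Swiss CD1 mice (18-23 g), groups of 10, were dosed orally at 20 mL/kg. Test compounds were given in dilute HCl (pH 3) and references in 5% gum tragacanth, 60 min before a 60-V alternating current for 0.3 s through corneal electrodes. Protection meant abolition of the hindlimb tonic extensor component.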

[2] = system: Mus musculus; experiment: Evaluated for Bicuculline-induced seizures (anticonvulsant activity) when administered at 100 mg/kg orally in mice.; details: route oral
Summary of the method: (§2)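 Female Swiss CD1 mice (18-23 g) were dosed orally at 20 mL/kg, test compounds in dilute HCl (pH 3) and references in gum tragacanth. Protection against bicuculline- or pentylenetetrazole-induced clonic/tonic seizures and lethality was scored.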

[3] = system: Mus musculus; experiment: Evaluated for Bicuculline-induced lethality (anticonvulsant activity) when administered orally in mice.; details: po
Summary of the method: (§3)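 Female Swiss albino CD1 mice (18-23 g), oral dosing (20 mL/kg); test compounds dissolved in dilute HCl (pH 3), reference drugs suspended in 5% gum tragacanth. Bicuculline challenge, scoring protection from seizures and from lethality. […] Weakly active agents reported as percent protected at the stated dose.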

[4] = system: Mus musculus; experiment: Evaluated for the sedative property by the rotarod test at 100 mg/kg.
Summary of the method: (§4)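 Motor coordination was tested on the rotorod in groups of 10 female Swiss CD1 mice (18-23 g). Drug or vehicle was given orally, test compounds in dilute HCl (pH 3), 60 min before testing.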

[5] = system: Mus musculus; experiment: Anticonvulsant activity when administered 100 mg/kg orally in mice Maximal electroshock (MES); details: route oral; summary of the method: as §1
[6] = system: Mus musculus; experiment: Evaluated for Bicuculline-induced lethality (anticonvulsant activity) when administered 100 mg/kg orally in mice.; details: route oral; summary of the method: as §3
[7] = system: Mus musculus; experiment: Evaluated for Bicuculline-induced seizures (anticonvulsant activity) when administered orally in mice.; details: po; summary of the method: as §2
[8] = organism: Mus musculus; experiment: Sedative property by the rotarod test; summary of the method: as §4
[9] = system: Mus musculus; experiment: Compound was evaluated for the sedative property by the rotarod test at 250 mg/kg
Summary of the method: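 Rotorod motor-coordination test in female Swiss albino CD1 mice (18-23 g). Groups of 10 mice dosed with test drug or vehicle 60 min before testing; test compounds dissolved in dilute HCl (pH 3).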

[10] = organism: Papio hamadryas; experiment: Antagonist activity to generalized seizures Photically induced seizures in senegalese Papio papio baboons
Summary of the method: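 Naturally photosensitive baboons of both sexes (4-7 kg) were dosed orally, test compounds in dilute HCl (pH 3) and references in 5% gum tragacanth, at 4 mL/kg. They were photically stimulated at hourly intervals afterwards, and the myoclonic response was graded after Killam. Threshold active dose is the first dose that protected at least two of four animals for at least 2 h.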

[11] = organism: Mus musculus; experiment: Sedative properties by the rotarod test; summary of the method: as §4
[12] = system: Mus musculus; experiment: Anticonvulsant activity in tonic seizures when administered orally in mice; details: po
[13] = organism: Rattus norvegicus; experiment: Antagonist activity to generalized seizures kindled amygdaloid seizures in rats
Summary of the method: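 Male Sprague-Dawley rats (200-500 g), groups of 10, carried platinum electrodes in the right basolateral amygdala. They counted as kindled after stage-5 seizures on 3 consecutive days at 30-90 μA. A control stimulation was followed by an oral dose (5 mL/kg) and restimulation 1 h later. After-discharge duration and Racine seizure stage were compared with vehicle.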

[14] = system: Mus musculus; experiment: Anticonvulsant activity in Clonic seizures when administered orally in mice; details: po; summary of the method: as §2
[15] = system: Mus musculus; experiment: Anticonvulsant activity in Maximal electroshock (MES) when administered orally in mice; details: po; summary of the method: as §1
[16] = system: Mus musculus; experiment: Compound was evaluated for Bicuculline-induced seizures (anticonvulsant activity)when administered orally in mice; details: po; summary of the method: as §3

Cc1cccc(-c2ccc(N3CCC(O)CC3)nn2)c1
ED50 [1]: 36 mg/kg
Protected [2]: 30%
ED50 [3]: 50 mg/kg
Protected [4]: 0%

OC1CCN(c2ccc(-c3ccccc3Cl)nn2)C1 (configuration not stated)
Protected [5]: 30%
Protected [2]: 40%
Protected [4]: 0%

O=C(OC1CCN(c2ccc(-c3ccccc3Cl)nn2)CC1)C1CC1
Protected [5]: 60%
ED50 [3]: 71 mg/kg
Protected [4]: 0%

O=C1CCN(c2ccc(-c3ccccc3Cl)nn2)CC1
ED50 [3]: 25 mg/kg
Protected [4]: 40%

CNC(=O)OC1CCN(c2ccc(-c3cccc(Cl)c3)nn2)CC1
Protected [5]: 40%
Protected [2]: 10%
Protected [6]: 0%
Protected [4]: 0%

O=[N+]([O-])c1ccccc1-c1ccc(N2CCC(O)CC2)nn1
ED50 [3]: 57 mg/kg
Protected [4]: 0%

N#Cc1cccc(-c2ccc(N3CCC(O)CC3)nn2)c1
Protected [5]: 33%
Protected [2]: 10%
Protected [4]: 0%

C/N=C(\S)OC1CCN(c2ccc(-c3ccccc3Cl)nn2)CC1
ED50 [1]: 35 mg/kg
ED50 [3]: 20 mg/kg
ED50 [7]: 20 mg/kg

CCCCNC(=O)OC1CCN(c2ccc(-c3ccccc3Cl)nn2)CC1
Protected [5]: 20%
Protected [2]: 0%
Protected [4]: 0%

CCCC(=O)OC1CCN(c2ccc(-c3ccc(Cl)cc3Cl)nn2)CC1
ED50 [8]: 30 mg/kg
ED50 [1]: 50 mg/kg
ED50 [3]: 30 mg/kg
ED50 [7]: 31 mg/kg

Oc1ccccc1-c1ccc(N2CCC(O)CC2)nn1
Protected [9]: 0%
Protected [5]: 0%
Protected [2]: 0%

OC1CCN(c2ccc(-c3ccc(Cl)c(Cl)c3)nn2)CC1
Protected [5]: 25%
Protected [2]: 0%
Protected [6]: 20%
Protected [4]: 100%

COc1ccc(-c2ccc(N3CCC(O)CC3)nn2)cc1
Protected [5]: 50%
Protected [2]: 20%
Protected [4]: 0%

OC1CCN(c2ccc(-c3ccsc3)nn2)CC1
Protected [5]: 80%
Protected [2]: 10%
Protected [6]: 20%
Protected [4]: 0%

OC1CCN(c2ccc(-c3ccc(Cl)cc3)nn2)CC1
ED50 [1]: 29 mg/kg
Protected [2]: 0%
Protected [6]: 70%
Protected [4]: 40%

CCCC(CCC)C(=O)[O-].[Na+] [VALPROATE SODIUM]
Threshold active dose [10]: 300 mg/kg
ED50 [11]: 406 mg/kg
ED50 [12]: 201 mg/kg
Threshold active dose [13]: 200 mg/kg
ED50 [14]: 363 mg/kg
ED50 [15]: 324 mg/kg
ED50 [3]: 246 mg/kg
ED50 [7]: 274 mg/kg

CCCCNC(=O)OC1CCN(c2ccc(-c3ccc(Cl)cc3)nn2)CC1
Protected [5]: 0%
Protected [2]: 0%
Protected [4]: 0%

NC(=O)N1c2ccccc2C=Cc2ccccc21 [CARBAMAZEPINE]
Threshold active dose [10]: 100 mg/kg
ED50 [11]: 95 mg/kg
ED50 [12]: 21 mg/kg
Threshold active dose [13]: 10 mg/kg
ED50 [14]: > 100 mg/kg
ED50 [15]: 21 mg/kg
ED50 [3]: 16 mg/kg
ED50 [7]: 29 mg/kg

Cc1ccc(-c2ccc(N3CCC(O)CC3)nn2)c(Cl)c1
ED50 [8]: 48 mg/kg
ED50 [1]: 21 mg/kg
ED50 [3]: 16 mg/kg
ED50 [7]: 17 mg/kg

OC1CCN(c2ccc(-c3ccccc3)nn2)CC1
ED50 [3]: 41 mg/kg
Protected [4]: 0%

OC1CCN(c2ccc(-c3ccc(Cl)s3)nn2)CC1
Protected [5]: 30%
Protected [2]: 50%
Protected [4]: 0%

CNC(=O)OC1CCN(c2ccc(-c3ccc(Cl)cc3Cl)nn2)CC1
ED50 [8]: 20 mg/kg
ED50 [1]: 5.5 mg/kg
ED50 [3]: 1.4 mg/kg
ED50 [7]: 1.4 mg/kg

CC(C)(C)C(=O)OC1CCN(c2ccc(-c3ccccc3Cl)nn2)CC1
Protected [5]: 0%
Protected [2]: 0%
Protected [4]: 0%

CN(C)C(=O)OC1CCN(c2ccc(-c3ccccc3Cl)nn2)CC1
ED50 [8]: 8.4 mg/kg
ED50 [3]: 1.1 mg/kg

OC1CCN(c2ccc(-c3cccc(Cl)c3)nn2)CC1
Protected [2]: 10%
Protected [6]: 40%
Protected [4]: 40%

CCC1(c2ccccc2)C(=O)NC(=O)NC1=O [PHENOBARBITAL]
Threshold active dose [10]: 5 mg/kg
ED50 [11]: 61 mg/kg
ED50 [12]: 7 mg/kg
Threshold active dose [13]: 20 mg/kg
ED50 [14]: 15 mg/kg
ED50 [15]: 5.4 mg/kg
ED50 [16]: 5.8 mg/kg
ED50 [3]: 5.2 mg/kg
